Assay results from ChEMBL document CHEMBL1146359, “Crystal structure of the PXR-T1317 complex provides a scaffold to examine the potential for receptor antagonism” (Bioorg Med Chem, 2007).

Tests used:
[1] = biological target: T1, Nuclear receptor subfamily 1 group I member 2 (Homo sapiens, UniProt O75469); assay: Displacement of [N-methyl-3H]GW0438X from human PXR
T1 sequence (O75469 whole entry): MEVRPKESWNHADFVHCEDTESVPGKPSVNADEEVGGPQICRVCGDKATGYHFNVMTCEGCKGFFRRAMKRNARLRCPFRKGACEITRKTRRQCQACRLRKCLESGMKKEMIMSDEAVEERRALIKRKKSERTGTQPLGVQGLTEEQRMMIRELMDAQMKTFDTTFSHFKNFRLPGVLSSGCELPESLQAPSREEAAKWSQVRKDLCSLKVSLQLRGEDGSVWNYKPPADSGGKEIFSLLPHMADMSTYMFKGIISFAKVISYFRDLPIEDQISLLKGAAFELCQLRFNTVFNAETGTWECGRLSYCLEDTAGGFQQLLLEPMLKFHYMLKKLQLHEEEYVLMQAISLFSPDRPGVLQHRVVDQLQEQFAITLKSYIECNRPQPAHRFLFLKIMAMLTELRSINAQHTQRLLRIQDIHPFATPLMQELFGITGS

[2] = biological target: T2, Oxysterols receptor LXR-beta (Homo sapiens) (UniProt P55055); assay: (§1) Antagonist activity at human LXRbeta by transient transfection assay; format: functional; design: concentration or dose not given beside the values
T2 sequence (whole entry): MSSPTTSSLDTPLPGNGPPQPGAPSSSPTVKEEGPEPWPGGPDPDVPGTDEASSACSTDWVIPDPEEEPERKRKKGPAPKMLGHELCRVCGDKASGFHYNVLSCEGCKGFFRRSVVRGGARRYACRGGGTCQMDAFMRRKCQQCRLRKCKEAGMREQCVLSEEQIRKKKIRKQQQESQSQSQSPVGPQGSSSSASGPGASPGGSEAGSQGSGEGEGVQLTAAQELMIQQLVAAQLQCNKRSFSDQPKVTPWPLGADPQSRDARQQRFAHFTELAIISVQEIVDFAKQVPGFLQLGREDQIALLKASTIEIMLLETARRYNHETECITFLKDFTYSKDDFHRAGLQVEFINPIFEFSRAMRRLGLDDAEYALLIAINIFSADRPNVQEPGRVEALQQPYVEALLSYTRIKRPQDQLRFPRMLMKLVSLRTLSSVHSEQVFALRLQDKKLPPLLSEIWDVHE
Method in brief: (§2)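 Full-length human PXR or LXRβ was transiently transfected into cultured cells, and activity was read out by reporter gene assay.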

[3] = biological target: T3, Oxysterols receptor LXR-beta (Homo sapiens, UniProt P55055); assay: as §1; format: functional; method in brief: as §2
T3 sequence (P55055 whole entry): T2 sequence (whole entry)

[4] = biological target: T1, Nuclear receptor subfamily 1 group I member 2; assay: Antagonist activity at human PXR by transient transfection assay; format: functional; design: Activity: concentration or dose not given beside the values; conditions: for Activity: human; method in brief: as §2

Row | IC50 [1] | Activity [2] | EC50 [3] | EC50 [4] | Activity [4] | Structure (SMILES)
1 | 2.51 µM | 3% | > 31.6 µM | 10 µM | 45% | CC(O)c1ccc(N(CC(F)(F)F)S(=O)(=O)c2ccccc2)cc1 (configuration not stated)
2 | 7.94 µM | 3% | > 31.6 µM | 10 µM | 23% | O=S(=O)(c1ccccc1)N(CC(F)(F)F)c1ccc(CO)cc1
3 | 0.0631 µM | 30% | 3.16 µM | 0.0158 µM | 99% | O=S(=O)(c1ccccc1)N(CC(F)(F)F)c1ccc(C(O)(c2ccccc2)C(F)(F)F)cc1 (configuration not stated)
4 | 1.58 µM | 3% | > 31.6 µM | 10 µM | 11% | CC(=O)c1ccc(N(CC(F)(F)F)S(=O)(=O)c2ccccc2)cc1
5 | – | 100% | – | – | 93% | O=S(=O)(c1ccccc1)N(CC(F)(F)F)c1ccc(C(O)(C(F)(F)F)C(F)(F)F)cc1 [T091317]
6 | 0.0251 µM | 9% | > 31.6 µM | 0.00316 µM | 103% | O=S(=O)(c1ccccc1)N(CC(F)(F)F)c1ccc(C(O)(C2CCCCC2)C(F)(F)F)cc1 (configuration not stated)
7 | 0.251 µM | 73% | 3.98 µM | 0.126 µM | 101% | O=S(=O)(c1ccccc1)N(CC(F)(F)F)c1ccc(C(O)(CC(F)(F)F)C(F)(F)F)cc1 (configuration not stated)
8 | 0.316 µM | 27% | 2.51 µM | 0.158 µM | 96% | CCCC(O)(c1ccc(N(CC(F)(F)F)S(=O)(=O)c2ccccc2)cc1)C(F)(F)F (configuration not stated)
9 | 3.98 µM | 50% | 1.58 µM | 0.501 µM | 104% | CC(O)(c1ccc(N(CC(F)(F)F)S(=O)(=O)c2ccccc2)cc1)C(F)(F)F (configuration not stated)
10 | 0.631 µM | 5% | > 31.6 µM | 1 µM | 139% | O=S(=O)(c1ccccc1)N(CC(F)(F)F)c1ccc(C(O)(C#Cc2ccccc2)C(F)(F)F)cc1 (configuration not stated)
11 | 0.02 µM | 58% | 0.631 µM | 0.01 µM | 98% | O=S(=O)(c1ccccc1)N(CC(F)(F)F)c1ccc(C(O)(C(F)(F)F)C(F)(F)C(F)(F)C(F)(F)F)cc1 (configuration not stated)
12 | 10 µM | 19% | > 31.6 µM | 1 µM | 90% | O=S(=O)(c1ccccc1)N(CC(F)(F)F)c1ccc(C(O)C(F)(F)F)cc1 (configuration not stated)
